About 2,800 (0.9%) of roughly 310,000 compounds were called active.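 How the source made its calls: active means B-score of the integrated calcium signal more than 4 SD below the library mean, with starting fluorescence not abnormally high; inactive means the rest.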 Many of the other results were omitted from the sample, so actives are more common in it than they were.

The nature of this assay: RGS4 potentiators or activators, primary screen, cell-based, HEK293 M3R inducible RGS4, calcium flux (AID 463111).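 On B-score: negative B-score means reduced calcium response which marks RGS4 activation or potentiation.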 The following applies: HEK293 M3R/inducible RGS4, carbachol calcium flux Fluo4, at 10 µM; stronger effect = lower value. The gist of the method:
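Material: Inducible-RGS4 HEK293 cells carrying M3 receptor; also added: carbachol at ECmax as muscarinic agonist stimulus; incubation: compound preincubation 20 min at room temperature before agonist; signal: Fluo4-AM (2 µM) calcium-flux fluorescence, kinetic read; measure: integrated calcium ratio converted to B score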
In general terms: A change in cytosolic calcium serves as a functional read-out for many receptors and channels.
Consider `COc1ccc(CN2CC[C@H]3C=CC[C@@H](C(=O)N4CCOCC4)[C@H]3C2=O)cc1OC`, for which the B-score entry was “inactive”.

Consider `Cc1nnc(SCC(=O)NNC(=O)c2ccc(Cl)cc2)n1CC1CCCO1` (configuration not stated), for which the B-score result was “inactive”.

On to `O=C(NCc1ccccc1)C1CCCN(c2nc3ccsc3c(=O)s2)C1` (configuration not stated), for which the B-score result was “inactive”.

For the compound `Cn1cnnc1Sc1ccc(CN2CCN(C3CCCC3)C(CCO)C2)o1` (configuration not stated), the B-score result was “inactive”.

In the case of `COc1cccc(OC)c1C(=O)OCC(=O)/C(C#N)=C(\C)N`, the B-score entry is “inactive”.

Take `CCCCOc1ccc(N(CC(=O)NCC2CCCO2)C(=O)CCC(=O)Nc2cc(C)ccn2)cc1` (configuration not stated): the B-score entry is “inactive”.

Take `COc1ccccc1N1CCN(c2ncnc3sc(C)c(-c4ccccc4)c23)CC1`: the B-score result was “inactive”.

For the compound `Cc1cc(C(=O)NC2CCCc3c2cnn3-c2cccc(C)c2C)c(C)o1` (configuration not stated), the B-score result was “inactive”.

Turning to `CN(C)CCCNC(=O)c1cc(C(=O)Cc2ccc(Cl)cc2)c[nH]1`, the B-score entry was “inactive”.

In the case of `CNC(=O)c1[nH]cnc1C(=O)N[C@@H](CC(C)C)C(=O)OCc1ccccc1`, the B-score result is “inactive”.

`Cc1ccc(C)c(-c2nnc(NC(=O)CS(=O)(=O)c3ccccc3)o2)c1`: the B-score entry is “inactive”.

Regarding `Cc1cccc(-c2nc(Nc3ccc(O)cc3)c3ccccc3n2)c1`, the B-score is -8.56 (active).

`CN(C)C(CNC(=O)c1ccc(S(=O)(=O)NCc2ccco2)cc1)c1ccccc1` (configuration not stated): the B-score entry is “inactive”.

For the compound `O=C(c1cc2ccccc2o1)N1CCN(Cc2ccccc2)CC1`, the B-score entry was “inactive”.

With `CC1=C(C)CC2C(=O)N(c3cccc4ccccc34)C(=O)C2C1` (configuration not stated), the B-score entry is “inactive”.

In the case of `O=C(c1ccccc1Oc1ccccc1)N1CCN(c2ccc(F)cc2)CC1`, the B-score result was “inactive”.

As to `CCC(c1nnnn1C1CCCC1)N1CCN(C(=O)c2ccco2)CC1` (configuration not stated), the B-score entry was “inactive”.

For `O=C(NCCc1c[nH]c2ccccc12)c1cc2ccccc2oc1=O`, the B-score entry is “inactive”.

For `Cc1cc(/C=C2/C(=N)N3C(=NC2=O)SN=C3S(C)(=O)=O)c(C)n1-c1ccccc1`, the B-score result is “inactive”.

Take `CC1CCN(C(=O)COC(=O)c2cc(S(=O)(=O)N3CCOCC3)ccc2Cl)CC1`: the B-score result was “inactive”.

Regarding `CCOC(=O)CCCNC(=O)COC(=O)c1cc(Br)c(Br)s1`, the B-score result is “inactive”.

`OC(CN=c1sc2ccccc2n1CC(O)COc1ccccc1)COc1ccccc1` (configuration not stated): the B-score was -10.8 (active).

Turning to `N=c1c2c3c(sc2nc2n1CCCCC2)CCCC3`, the B-score is -8.12 (active).

Turning to `COc1ccccc1-c1cc(C(=O)N2CCCCC2)no1`, the B-score entry is “inactive”.

For `Cc1cc(C)cc(NS(=O)(=O)c2ccc(Oc3ncc(C(F)(F)F)cc3Cl)cc2)c1`, the B-score was -8.23 (active).

On to `Oc1ccccc1N1CCN(c2ncnc3sc(-c4ccccc4)cc23)CC1`, for which the B-score was -9.36 (active).

In the case of `CCc1c(C)sc(NC(=O)c2cccs2)c1C(N)=O`, the B-score entry is “inactive”.

In the case of `C=CCN(C(=O)Cn1ncc2c1-c1cc(C)ccc1OC2)c1ccccc1`, the B-score entry is “inactive”.

Take `CCc1ccccc1NC(=O)[C@@H]1CCC(=O)N1C1OC(=O)c2c1ccc(OC)c2OC` (some centres not stated): the B-score was -8.3 (active).

Regarding `COc1ccc(C(=O)NC(=S)Nc2ccccc2N2CCN(S(C)(=O)=O)CC2)cc1OC`, the B-score entry is “inactive”.

As for `Cc1ccc(C(C)(C)C)c(OCCCCN2CCCC2)c1`, the B-score result is “inactive”.

With `CC(C)C(c1nnnn1C1CCCCC1)N1CCN(C(=O)c2ccco2)CC1` (configuration not stated), the B-score entry was “inactive”.

Take `Cc1cc(C)c2nc(-c3ccco3)cc(C(=O)O)c2c1`: the B-score entry is “inactive”.

For `COc1cnc(SCc2ccc(Cl)c(Cl)c2)nc1Cl`, the B-score is -7.01 (active).

As for `CCOc1ccc(N2C(=O)Nc3ccccc3C2(O)C(=O)NCc2ccco2)cc1` (configuration not stated), the B-score entry is “inactive”.

Turning to `CS(=O)(=O)Nc1ccc(C2=NN(S(C)(=O)=O)C(c3cccs3)C2)cc1` (configuration not stated), the B-score entry was “inactive”.

Regarding `COC(=O)c1ccccc1Sc1c(/C=N/OCc2ccc(Cl)cc2)c(C(F)(F)F)nn1C`, the B-score is -7.48 (active).

Turning to `O=C(NCCN1CCOCC1)c1ccc(/C=C2\Sc3ccccc3N(Cc3ccc(F)cc3)C2=O)cc1`, the B-score result is “inactive”.

`CC(C)c1ccc(NC(=O)Cn2ncc3ccccc32)cc1`: the B-score entry is “inactive”.

For the compound `Cc1ccc(-c2cc(C(=O)Nc3nn[nH]n3)c3ccccc3n2)c(C)c1`, the B-score entry is “inactive”.

With `Cc1cc(Cl)ccc1OCc1nc(-c2ccncc2)no1`, the B-score entry is “inactive”.

As to `CC(NS(=O)(=O)c1ccc(OCC(=O)N2CCCC2)cc1)c1ccccc1` (configuration not stated), the B-score entry was “inactive”.

Consider `CC(C)(C)NCCCOc1ccc(Cl)cc1C(C)(C)C`, for which the B-score result is “inactive”.

As to `COc1ccc(C(=O)Nc2nc(-c3ccc(S(=O)(=O)N4CCOCC4)cc3)cs2)cc1`, the B-score is -7.75 (active).

Consider `CCCCCCCCCCOC(=O)Cn1c(COc2ccc(C)cc2)[n+](C)c2ccccc21`, for which the B-score was -8.44 (active).

On to `CCCCCCCCCCCCN1C(=O)CSC1c1cccnc1` (configuration not stated), for which the B-score was -10 (active).

With `Cc1nc(N2CCN(c3ccccn3)CC2)c2c(C)c(C(=O)Nc3ccc(F)c(Cl)c3)sc2n1`, the B-score result is “inactive”.

For `COc1ccc(-c2nn(-c3ccccc3)cc2/C=C2/SC(=S)N(CCCC(=O)O)C2=O)c(C)c1`, the B-score result is “inactive”.

For `Cc1ccc(C(=O)N/C(=C\c2cccs2)C(=O)NCCc2ccccn2)cc1C`, the B-score result was “inactive”.

Turning to `C=CCn1c(SCc2ccc(Cl)c(Cl)c2)nnc1C(CO)NC(=O)c1ccc(OC)cc1` (configuration not stated), the B-score result was “inactive”.

In the case of `CC1CC(C)CN(CC(=O)N2c3ccccc3CCc3ccccc32)C1` (configuration not stated), the B-score entry is “inactive”.

As to `CC(C)c1ccc2c(c1)c(SC(C)(C)C)c(CC(C)(C)C(=O)O)n2Cc1ccc(Cl)cc1`, the B-score was -7.99 (active).

As to `CCCCCN(C(=O)NC(=O)Nc1ccccc1OC)S(C)(=O)=O`, the B-score entry was “inactive”.

In the case of `O=C(O)c1cccc2c1C(=O)N(C1CCCC1)C2`, the B-score entry was “inactive”.

Consider `COc1ccc(Cl)cc1NC(=O)CCS(=O)(=O)c1cc2c(cc1C)NC(=O)CO2`, for which the B-score is -7.02 (active).

Turning to `CCCCN1C(=O)/C(=C2/Sc3ccc(Cl)cc3N2CC)SC1=S`, the B-score result was “inactive”.

For `CC(=O)N1CCN(c2ccccc2NC(=S)NC(=O)c2cc3ccccc3o2)CC1`, the B-score is -6.98 (active).

Regarding `C=CCOc1ccc(/C=C/C(=O)OCC(=O)NCC2CCCO2)cc1` (configuration not stated), the B-score entry is “inactive”.

With `COC(=O)c1cc2nc(-c3ccccc3)cc(C(F)(F)F)n2n1`, the B-score entry is “inactive”.

With `CN(C)CCCN(C(=O)c1ccc(S(=O)(=O)N2CCCCCC2)cc1)c1nc2cc3c(cc2s1)OCCO3`, the B-score is -7.42 (active).

With `Cc1cccc(C(=O)Nc2ccc(C(=O)/C=C/c3cccs3)cc2)c1`, the B-score was -10.5 (active).

As for `CC(NCCc1ccc(S(N)(=O)=O)cc1)C(=O)NCc1ccccc1` (configuration not stated), the B-score result is “inactive”.

For the compound `COc1cccc(/C=N/NC(=O)c2[nH]nc3c2CCc2ccccc2-3)c1O`, the B-score result is “inactive”.

In the case of `O=C(NCc1ccncc1)C1CCN(C(=O)c2cccc(Cl)c2)CC1`, the B-score entry was “inactive”.

Turning to `Cc1cccc(C)c1NC(=O)C1(C)c2cccc[n+]2CC(=O)N1Cc1cccs1` (configuration not stated), the B-score result was “inactive”.

Regarding `CC1CN(/C=C/C(=O)C(F)(F)F)CC(C)O1` (configuration not stated), the B-score entry was “inactive”.

In the case of `CN(Cc1ccccc1F)C(=O)C(Cc1ccccc1)NC(=O)c1ccccc1` (configuration not stated), the B-score is -7.13 (active).

`CCOC(=O)c1c(NC(=O)CSc2cn(CC)c3ccccc23)sc2c1CCC2`: the B-score entry is “inactive”.

With `O=C(NCc1ccncc1)C(=O)NCC1OCCN1S(=O)(=O)c1ccc(Br)cc1` (configuration not stated), the B-score result was “inactive”.

On to `CC(=O)N/C(=C\c1ccc(F)cc1)C(=O)NC(Cc1ccccc1)C(=O)O` (configuration not stated), for which the B-score result is “inactive”.

As to `CCN(CC)C(=O)COc1coc(CN2CCN(Cc3ccccc3)CC2)cc1=O`, the B-score entry is “inactive”.

On to `CC(C)Cn1c(N2CCN(C(=O)/C=C/c3ccccc3)CC2)nc2ccccc21`, for which the B-score entry was “inactive”.

Regarding `CCC1CCCCN1CCCNC(=O)C1CCC(Cn2c(=O)[nH]c3ccccc3c2=O)CC1` (configuration not stated), the B-score entry is “inactive”.

Turning to `CC(=O)c1ccc(OCC(O)CN2CCN(S(=O)(=O)c3cccc(Br)c3)CC2)cc1` (configuration not stated), the B-score entry is “inactive”.

For the compound `Cc1ccc(SCC(=O)Nc2ccc3c(c2)OCCO3)cc1`, the B-score entry was “inactive”.

As to `COCCCNc1nc2ccccc2nc1NS(=O)(=O)c1ccc(F)cc1`, the B-score entry was “inactive”.

With `CCOC(=O)c1c(-c2ccccc2)csc1NC(=S)NC(=O)c1ccccc1`, the B-score result was “inactive”.

In the case of `COC(=O)c1ccccc1NC(=O)CN(Cc1ccc(Cl)cc1)S(C)(=O)=O`, the B-score entry is “inactive”.

Consider `CCCCCCOc1ccc(OC(=O)c2cccnc2)cc1`, for which the B-score entry was “inactive”.

Turning to `Clc1ccc(COn2c(-c3ccc(Cl)cc3Cl)nc3ncccc32)cc1`, the B-score is -8.26 (active).

For the compound `Cn1nc(C(F)(F)F)c(C(=O)Nc2cccc(C(F)(F)F)c2)c1SCc1ccc(Cl)cc1`, the B-score was -10.4 (active).

With `CC1CCN(c2ccc(S(=O)(=O)Nc3cc(C(=O)O)cc(C(=O)O)c3)cc2[N+](=O)[O-])CC1`, the B-score result is “inactive”.

For the compound `CCCn1c(SCC(=O)c2ccc3c(c2)OCCO3)nnc1C(C)C`, the B-score result was “inactive”.

Regarding `Cc1cccc(C(=O)Nc2ccc(C(=O)N/N=C/c3cccc(C)n3)cc2)c1`, the B-score result was “inactive”.

Consider `O=C1c2ccccc2C(=O)N1c1cccc2ccccc12`, for which the B-score result is “inactive”.

`O=C(COC(=O)c1cnccn1)Nc1ccc(Cl)cc1C(F)(F)F`: the B-score result is “inactive”.

Regarding `CSc1nc(-c2ccco2)nn1C(=O)c1ccccc1Cl`, the B-score entry is “inactive”.

For `N/C(Cc1ccc([N+](=O)[O-])cc1)=N\OC(=O)COc1ccc2ccccc2c1`, the B-score is -7.23 (active).

As to `COc1cccc(CNc2nc3nc4c(c(=O)n3[nH]2)CCC4)c1`, the B-score entry was “inactive”.

On to `CN1C(=O)c2cccc3c(N)ccc(c23)C1=O`, for which the B-score entry is “inactive”.

As for `COc1ccc(-c2csc3ncnc(N4CCN(S(=O)(=O)c5ccccc5C#N)CC4)c23)cc1`, the B-score result is “inactive”.

For the compound `CCc1ccc(OCC(=O)N(Cc2ccccc2)C2CCS(=O)(=O)C2)cc1` (configuration not stated), the B-score entry was “inactive”.

For the compound `CC(C)=CCN1CCN(CCCc2ccccc2)CC1CCO` (configuration not stated), the B-score result was “inactive”.

In the case of `CN1CCN(c2ccc(S(=O)(=O)Nc3ccccc3)cc2[N+](=O)[O-])CC1`, the B-score was -8.35 (active).

Consider `CCN(CC)CCN(C(=O)c1ccc(S(=O)(=O)N2CCOCC2)cc1)c1nc2cc3c(cc2s1)OCCO3`, for which the B-score entry was “inactive”.

As to `C=CCN(N=Nc1cccc([N+](=O)[O-])c1)c1cccc([N+](=O)[O-])c1`, the B-score result is “inactive”.

`Cc1c(NS(=O)(=O)c2ccc(NC3CCCC3)c([N+](=O)[O-])c2)c(=O)n(-c2ccccc2)n1C`: the B-score result is “inactive”.

On to `COc1cc(SC#N)ccc1N=Cc1c(C)[nH]n(-c2ccc(C)cc2)c1=O`, for which the B-score entry was “inactive”.

For the compound `CC(=O)Nc1cccc(Nc2nc(-c3cccs3)nc3ccccc23)c1`, the B-score entry was “inactive”.

With `CC(C)N1C(=O)N(c2ccccc2)C(C)(O)CC1(C)C` (configuration not stated), the B-score result was “inactive”.

Consider `COC(=O)c1ccccc1NC(=O)Cn1nc(C(F)(F)F)c2c1CCC2`, for which the B-score entry was “inactive”.

Consider `CSc1ccc(/C=C2\NC(=O)NC2=O)cc1`, for which the B-score result was “inactive”.

These data come from PubChem BioAssay AID463111 (Johns Hopkins Ion Channel Center, 2010).
